Source: PubChem
Lmaj promast: inhibitors of Leishmania major promastigote growth. inhibition, % at 10 µM. AID 1063. Leishmania major promastigotes, resazurin fluorescence viability. hit rate 9% among 200,000; in the data active = inhibition above about 50%;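 also: promastigotes grown with compound for 44 hours at 28 °C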
WT yeast gro inh: growth inhibition of WT yeast, mitochondrial fusion screen. inhibition, % at 10 µM. mitochondrial fusion phenotypic screen, WT strain. hit rate 2.1% among 190,000; in the data active = inhibition above about 58%; tested in S. cerevisiae
Diaph act CS: activates diaphorase or chemically reduces, flagging diaphorase assay artifacts; Diaphorase/resazurin coupled assay, resorufin fluorescence, 16 min; hits give high values; 1 = vehicle wells, 0 = NADH-free wells; activation factor at 20 µM; hit rate 0.005% among 190,000; AID 1229;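 active = diaphorase activity raised at least twofold by the compound at 20 µM; inactive = activation factor below 2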
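Test system: Clostridium kluyveri diaphorase, purified enzyme. Buffer or medium: 50 mM HEPES pH 7.4 buffer plus MgCl2 and Tween 20. Also added: 0.114 mM NADH and 0.1 mM resazurin, final amounts. Dosing: compound 20 µM once, DMSO 1%. Schedule: 16 min enzyme reaction, ambient temperature. Detection: fluorescence of resorufin, 544 nm excitation, 590 nm emission.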
PMI act satM6P: PMI (human) activation, high substrate | P34949 | coupled PMI enzyme assay, resazurin fluorescence, 20 min; hits give high values; 1 = untreated enzyme, 0 = substrate-free blank | activation factor at 20 µM | hit rate 0.34% among 190,000;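 active = activation factor of 2 or more at 20 µM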
Target sequence (P34949 whole entry, looked up): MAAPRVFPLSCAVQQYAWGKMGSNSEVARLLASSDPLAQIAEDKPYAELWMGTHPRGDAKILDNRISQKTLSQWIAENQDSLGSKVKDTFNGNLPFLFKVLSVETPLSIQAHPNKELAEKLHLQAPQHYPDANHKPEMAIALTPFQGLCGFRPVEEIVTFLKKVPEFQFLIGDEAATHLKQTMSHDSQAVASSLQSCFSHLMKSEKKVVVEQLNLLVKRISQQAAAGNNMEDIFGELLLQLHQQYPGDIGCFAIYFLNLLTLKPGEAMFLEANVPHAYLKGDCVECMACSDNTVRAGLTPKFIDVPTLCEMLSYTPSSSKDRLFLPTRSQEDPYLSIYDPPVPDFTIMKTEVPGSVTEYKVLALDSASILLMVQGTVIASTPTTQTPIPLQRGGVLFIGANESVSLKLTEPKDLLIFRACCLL
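Test system: human phosphomannose isomerase with PGI, G6PDH, diaphorase coupling enzymes; amount: 15 ng/mL PMI; incubation: enzyme reaction with compound 20 min at room temperature; technique: resorufin fluorescence (Ex 544/Em 590 nm) from resazurin via diaphorase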
PMI act: activators of human phosphomannose isomerase; P34949; purified human PMI, coupled resazurin fluorescence, 20 min; hits give high values; 1 = vehicle control, 0 substrate-free wells; activation factor at 20 µM; hit rate 0.005% among 190,000; AID 1214;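 active = activation factor of 2 or more at 20 µM, relative to plate controls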
Large screens that a line does not name were inactive. A selection: hits, their analogues and other compounds. The true share with any hit is near 10%.

NS(=O)(=O)c1ccc(NC(CNS(=O)(=O)c2ccccc2)c2ccccc2)cc1 (centres undefined)	none
CCn1cc(/C=N/NC(=O)COc2cccc3cccnc23)c2ccccc21	Lmaj promast 60.3
COCCCNC(=S)NC1CC2CCC(C1)N2Cc1ccccc1 (centres undefined)	none (no result: Diaph act CS, PMI act satM6P, PMI act)
COCc1c(C(=O)OC)nnn1-c1ccc(C(F)(F)F)cc1[N+](=O)[O-]	none
COc1ccc(S(=O)(=O)NNC(=O)c2cc3ccccc3o2)cc1	none
CCNC(=S)NC1CC2CCC(C1)N2Cc1ccccc1 (centres undefined)	none
Cc1ccccc1Oc1cc(NC(=O)CCCn2nc(C)c([N+](=O)[O-])c2C)cc([N+](=O)[O-])c1	Lmaj promast 97.6
COC(=O)C(CCSC)NC(=O)c1cc2c(n(-c3ccccc3)c1=O)CC(C)(C)CC2=O (centres undefined)	Lmaj promast 83.7
O=C(c1nc2ccccn2c1CN1CCCC(OCc2ccccc2)C1)N1CCCC1 (centres undefined)	none
O=C(CN1CCN(c2nc(-c3ccccc3)cs2)CC1)NNC(=O)c1ccco1	none
Cc1c(N/C(=N/S(=O)(=O)c2ccc(F)cc2)c2ccccc2)c(=O)n(-c2ccccc2)n1C	none
COc1cc(C(=O)NCCCNc2ccc([N+](=O)[O-])cc2)cc(OC)c1OC	Lmaj promast 76.9
NC(=O)CCC(NS(=O)(=O)c1ccc(Cl)cc1)C(=O)NCc1ccc(Cl)cc1 (centres undefined)	Lmaj promast 60
COc1cc2[nH]c(=O)n3nc(-c4ccccc4)nc3c2cc1OC	Lmaj promast 50
Cc1cccc(N(C(=O)Nc2ccc(Cl)cc2)C2=NCC(C)S2)n1 (centres undefined)	none
CC1=C(C#N)C(/C=N/OCc2ccc(F)cc2Cl)CC(=O)N1 (centres undefined)	none
CCCCC[n+]1ccn(C2=C([O-])c3ccccc3C(=O)/C2=N\S(=O)(=O)c2ccccc2)c1	Lmaj promast 90.5
O=C(CSc1nncs1)NCc1ccc(F)cc1	none
CCOCCCNC(=S)N1CCN(Cc2ccc3c(c2)OCO3)CC1	Lmaj promast 74
O=C(/C=C/c1cccc([N+](=O)[O-])c1)N1CCN(c2ccc(F)cc2)CC1	none
O=C(NC(=S)Nc1cccc(Cl)c1N1CCCCC1)c1ccc2c(c1)OCCO2	Lmaj promast 97
Cc1nonc1C1CCCN1C(=O)c1cc(COc2ccc(F)cc2Cl)on1 (centres undefined)	none
COc1ccc(S(=O)(=O)NNC(N)=S)cc1	none
c1ccc(Nc2c(-c3ccco3)nc3ccccn23)cc1	none
CC(C(=O)Nc1ccc([N+](=O)[O-])cc1)N1CCN(C/C=C/c2ccccc2)CC1 (centres undefined)	Lmaj promast 81.9
CC(C)=CCc1c(O)c(CC=C(C)C)c2c(c1O)C(=O)CC(c1ccc(O)cc1)O2 (centres undefined)	WT yeast gro inh 91.1
Cc1ccc(C(=O)Nc2nc(=O)[nH]s2)cc1	none
Cc1c(C(=O)N(Cc2cccs2)C2CCS(=O)(=O)C2)oc2ccccc12 (centres undefined)	none
CC/C(=N/Nc1ccc(Cl)cc1)c1cnnc(SC)n1	Lmaj promast 54, PMI act satM6P 2.5
Cc1ccccc1C(=O)NNC(=O)CCC(=O)Nc1cccc(Cl)c1C	none
O=C(NC1CC2CCCC(C1)N2S(=O)(=O)c1ccccc1)C1CCCCC1 (centres undefined)	none
Cc1cc2oc(C(=O)N(Cc3ccccc3)C3CCS(=O)(=O)C3)cc(=O)c2cc1Cl (centres undefined)	Lmaj promast 50
C/C(N)=C(/C#N)C(=O)COC(=O)c1cc(S(=O)(=O)N2CCCCC2)ccc1C	Lmaj promast 71, WT yeast gro inh 95
Cc1ccc(C2=NNC(=O)C(c3c[nH]c4ccccc34)C2)cc1 (centres undefined)	none
CC(NC(=O)/C(C#N)=C/c1ccc(Cl)c([N+](=O)[O-])c1)c1ccccc1 (centres undefined)	Lmaj promast 100
COC(=O)c1cn(-c2ccccc2)nc1-c1ccc(OC)cc1	none
N#CCC(=N)N1CCN(c2ccc(F)cc2)CC1	none
CN(C)S(=O)(=O)c1cccc(C(=O)OCC(=O)Nc2sccc2C#N)c1	none
O=C(CCc1nc2ccccc2s1)Nc1cccnc1	none
Cc1ccc(S(=O)(=O)/N=C(\c2ccccc2)N(C)S(=O)(=O)c2ccccc2)cc1	Lmaj promast 63
CN(Cc1ccccc1)C(=O)c1ccc([N+](=O)[O-])o1	Lmaj promast 86
O=C(c1ccc2c(c1)OCO2)[C@@H]1[C@@H]2C(=O)N(C3CCCCC3)C(=O)[C@@H]2C2c3ccccc3C=CN21 (some centres undefined)	none
COCCCn1c(SCC(=O)Nc2ccc(C(=O)OC)cc2)nc2ccccc2c1=O	Lmaj promast 89
CC(C)OCCCNC(=O)CN1C(=O)/C(=C/c2ccccc2)Sc2ccccc21	Lmaj promast 58.9
CCOC(=O)C(C)(C)N(Cc1ccccc1C)S(=O)(=O)c1ccc(Cl)c([N+](=O)[O-])c1	Lmaj promast 100
CCN1CCN(C(=S)c2ccc(Cl)cc2)CC1	Lmaj promast 88.0
CC(C)c1ccc(S(=O)(=O)/N=C2/C=CC(=O)c3ccccc32)cc1	Lmaj promast 74, WT yeast gro inh 68
CC1CCCCC1NC(=O)/C(C#N)=C/c1ccc(OCC(N)=O)cc1 (centres undefined)	Lmaj promast 64
O=C(Nc1ccc(N2CCCC2)c(Cl)c1)c1ccco1	none
COc1ccc(C2=Nc3ccc(C)cc3C(c3ccccc3)N2CC(=O)NN)cc1 (centres undefined)	none
CCS(=O)(=O)N1CCN(c2ccc([N+](=O)[O-])c(NC(C)c3ccccc3)c2)CC1 (centres undefined)	none
CC(=O)N1CCN(Cc2nc(C(c3ccccc3)c3ccccc3)no2)CC1	none
O=C(CSc1nnc(-c2cccs2)n1-c1ccccc1)NCc1ccc2c(c1)OCO2	Lmaj promast 58
O=C(O)c1ccc(N2C(=O)CC(N3CCC(c4nc5ccccc5[nH]4)CC3)C2=O)cc1 (centres undefined)	none (no result: WT yeast gro inh)
CCOc1c(Cl)cc(CNCC(C)C)cc1OC	Lmaj promast 80.3
CC(=O)Nc1ccc2c(c1)C(C)(C)C(C)N2C (centres undefined)	Lmaj promast 94.3
COCCNC(=O)c1cc2nc(-c3ccc(F)cc3)cc(C(F)(F)F)n2n1	none (no result: Diaph act CS, PMI act satM6P, PMI act)
CCOC(=O)C1=C(N)Oc2cc(C)n(CCc3ccc(OC)c(OC)c3)c(=O)c2C1c1cccnc1 (centres undefined)	Lmaj promast 94
COc1ccc2[nH]c(CN3CCC(CO)(CCOc4ccccc4)CC3)c(C)c2c1	Lmaj promast 88.2
COc1ccc(NC(=O)CC23CC4CC(C2)CC(n2nnc(C)n2)(C4)C3)cc1	none
COc1cc(NC(=O)c2cc(C)nc3ccccc23)cc(OC)c1	none
COC(=O)c1[nH]c2ccc(F)cc2c1NS(=O)(=O)c1ccc(OC)cc1OC	Lmaj promast 97
COc1ccc(NC(=S)Nc2cccnc2)c(OC)c1	none
CCCCc1c(C)nc(Nc2ccc(OC)cc2)[nH]c1=O	none
Cc1c(C(=O)N2CCc3ccccc3C2)oc2ccc(S(=O)(=O)N3CCCCCC3)cc12	Lmaj promast 66
